Data as given in ChEMBL document CHEMBL1250553, “Synthesis, cytotoxicity and liposome preparation of 28-acetylenic betulin derivatives” (Bioorg Med Chem, 2010).
The source made the active and inactive calls. The calls are words filed in the database; no cut-off is given here.

Key:
[1] = system: A253; assay: Cytotoxicity against human A253 cells at 30 uM after 96 hrs by sulforhodamine B assay; type: functional, cell-based
How it was run: (§1)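 Growth inhibition at the highest tested concentration, 30 µM, after 96 h exposure in 96-well plates. Read by SRB staining as % viable cells relative to untreated controls, from at least three independent experiments.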

[2] = system: SW-1736; assay: Cytotoxicity against human SW1736 cells at 30 uM after 96 hrs by sulforhodamine B assay; type: functional, cell-based; how it was run: as §1
[3] = system: A-431; assay: Cytotoxicity against human A431 cells at 30 uM after 96 hrs by sulforhodamine B assay; type: functional, cell-based; how it was run: as §1
[4] = system: FaDu; assay: Cytotoxicity against human FADU cells at 30 uM after 96 hrs by sulforhodamine B assay; type: functional, cell-based; how it was run: as §1
[5] = organism: Homo sapiens; assay: Cytotoxicity against human liposarcoma cells at 30 uM after 96 hrs by sulforhodamine B assay; type: functional, cell-based; how it was run: as §1
[6] = system: SW480; assay: Cytotoxicity against human SW480 cells at 30 uM after 96 hrs by sulforhodamine B assay; type: functional, cell-based; how it was run: as §1
[7] = system: MCF7; assay: Cytotoxicity against human MCF7 cells at 30 uM after 96 hrs by sulforhodamine B assay; type: functional, cell-based; how it was run: as §1
[8] = system: HCT-8; assay: Cytotoxicity against human HCT8 cells at 30 uM after 96 hrs by sulforhodamine B assay; type: functional, cell-based; how it was run: as §1
[9] = system: DLD-1; assay: Cytotoxicity against human DLD1 cells at 30 uM after 96 hrs by sulforhodamine B assay; type: functional, cell-based; how it was run: as §1
[10] = system: A2780; assay: Cytotoxicity against human A2780 cells at 30 uM after 96 hrs by sulforhodamine B assay; type: functional, cell-based; how it was run: as §1
[11] = system: 518A2; assay: Cytotoxicity against human 518A2 cells at 30 uM after 96 hrs by sulforhodamine B assay; type: functional, cell-based; how it was run: as §1
[12] = system: 8505C; assay: Cytotoxicity against human 8505C cells at 30 uM after 96 hrs by sulforhodamine B assay; type: functional, cell-based; how it was run: as §1
[13] = system: A549; assay: Cytotoxicity against human A549 cells at 30 uM after 96 hrs by sulforhodamine B assay; type: functional, cell-based; how it was run: as §1
[14] = system: HT-29; assay: Cytotoxicity against human HT-29 cells at 30 uM after 96 hrs by sulforhodamine B assay; type: functional, cell-based; how it was run: as §1
[15] = system: HCT-116; assay: Cytotoxicity against human HCT116 cells at 30 uM after 96 hrs by sulforhodamine B assay; type: functional, cell-based; how it was run: as §1
[16] = Cytotoxicity against human liposarcoma cells after 96 hrs by sulforhodamine B assay; type: functional, cell-based
How it was run: (§2)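 Human tumour cell lines in 96-well plates, exposed to test compounds for 96 h, then read by colorimetric sulforhodamine B staining. Viable cells are expressed as % of untreated controls. IC50 is taken from dose–response curves, top concentration 30 µM, as the mean of at least three independent experiments (variation generally 10%). Compounds are given as DMSO solutions or as an aqueous liposomal formulation.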

[17] = system: A2780; assay: Cytotoxicity against human A2780 cells after 96 hrs by sulforhodamine B assay; type: functional, cell-based; details: A2780, 96 h; how it was run: as §2
[18] = system: SW480 (Homo sapiens); assay: Induction of apoptosis in human SW480 cells assessed as DNA ladder formation at IC90 concentration after 24 hrs by DNA gel electrophoresis analysis
[19] = Cytotoxicity against human 518A2 cells after 96 hrs by sulforhodamine B assay; type: functional, cell-based; details: 518A2, 96 h; how it was run: as §2
[20] = system: A2780 (Homo sapiens); assay: Induction of apoptosis in human A2780 cells assessed as floating cells at IC90 concentration after 24 hrs by Trypan blue exclusion test
[21] = system: A2780; assay: Induction of apoptosis in human A2780 cells assessed as floating cells at IC90 concentration after 24 hrs by Trypan blue exclusion test; type: functional, cell-based
How it was run: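 A2780 ovarian cancer cells treated for 24 h. Floating cells are collected and scored by trypan-blue exclusion: apoptotic cells exclude the dye, necrotic cells stain blue.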

[22] = system: SW480; assay: Induction of apoptosis in human SW480 cells assessed as DNA ladder formation at IC90 concentration after 24 hrs by DNA gel electrophoresis analysis; type: functional, cell-based
How it was run: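 SW480 colon cancer cells treated for 24 h. Floating cells are collected, and DNA is analysed by gel electrophoresis for endonuclease-generated fragment laddering.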

[23] = Cytotoxicity against human A253 cells after 96 hrs by sulforhodamine B assay; type: functional, cell-based; details: A253, 96 h; how it was run: as §2
[24] = system: HT-29; assay: Cytotoxicity against human HT-29 cells after 96 hrs by sulforhodamine B assay; type: functional, cell-based; details: HT-29, 96 h; how it was run: as §2
[25] = system: A-431; assay: Cytotoxicity against human A431 cells after 96 hrs by sulforhodamine B assay; type: functional, cell-based; details: A-431, 96 h; how it was run: as §2
[26] = system: HCT-8; assay: Cytotoxicity against human HCT8 cells after 96 hrs by sulforhodamine B assay; type: functional, cell-based; details: HCT-8, 96 h; how it was run: as §2
[27] = system: A549; assay: Cytotoxicity against human A549 cells after 96 hrs by sulforhodamine B assay; type: functional, cell-based; details: A549, 96 h; how it was run: as §2
[28] = system: SW480; assay: Cytotoxicity against human SW480 cells after 96 hrs by sulforhodamine B assay; type: functional, cell-based; details: SW480, 96 h; how it was run: as §2
[29] = system: FaDu; assay: Cytotoxicity against human FADU cells after 96 hrs by sulforhodamine B assay; type: functional, cell-based; how it was run: as §2
[30] = system: 8505C; assay: Cytotoxicity against human 8505C cells after 96 hrs by sulforhodamine B assay; type: functional, cell-based; how it was run: as §2
[31] = system: HCT-116; assay: Cytotoxicity against human HCT116 cells after 96 hrs by sulforhodamine B assay; type: functional, cell-based; details: HCT-116, 96 h; how it was run: as §2
[32] = system: SW-1736; assay: Cytotoxicity against human SW1736 cells after 96 hrs by sulforhodamine B assay; type: functional, cell-based; details: SW-1736, 96 h; how it was run: as §2
[33] = system: MCF7; assay: Cytotoxicity against human MCF7 cells after 96 hrs by sulforhodamine B assay; type: functional, cell-based; details: MCF7, 96 h; how it was run: as §2
[34] = system: DLD-1; assay: Cytotoxicity against human DLD1 cells after 96 hrs by sulforhodamine B assay; type: functional, cell-based; details: DLD-1, 96 h; how it was run: as §2

SMILES	inhibition [1]	inhibition [2]	inhibition [3]	inhibition [4]	inhibition [5]	inhibition [6]	inhibition [7]	inhibition [8]	inhibition [9]	inhibition [10]	inhibition [11]	inhibition [12]	inhibition [13]	inhibition [14]	inhibition [15]	IC50 [16] [µM]	IC50 [17] [µM]	Activity [18]	IC50 [19] [µM]	IC50 [23] [µM]	further results
C=C(C)[C@@H]1CC[C@]2(C(=O)C#CC(=O)OC)CC[C@]3(C)[C@H](CC[C@@H]4[C@@]5(C)CC[C@H](OC(C)=O)C(C)(C)[C@@H]5CC[C@]43C)[C@@H]12	inactive	inactive	inactive	inactive	inactive	inactive	inactive	inactive	inactive	inactive	inactive	inactive	inactive	inactive	inactive	–	–	–	–	–	–
C=C(C)[C@@H]1CC[C@]2(C(=O)O)CC[C@]3(C)[C@H](CC[C@@H]4[C@@]5(C)CC[C@H](O)C(C)(C)[C@@H]5CC[C@]43C)[C@@H]12 [BETULINIC ACID]	–	–	–	–	–	–	–	–	–	–	–	–	–	–	–	9.7	11	–	–	–	–
C=C(C)[C@@H]1CC[C@]2([C@H](O)C#CC(=O)OC)CC[C@]3(C)[C@H](CC[C@@H]4[C@@]5(C)CC[C@H](OC(C)=O)C(C)(C)[C@@H]5CC[C@]43C)[C@@H]12	–	–	–	–	–	–	–	–	–	–	–	–	–	–	–	4.2	–	Active	5.9	2.7	Activity [20]: Active; Activity [21]: Active; Activity [22]: Active
C=C(C)[C@@H]1CC[C@]2([C@H](O)C#CCO)CC[C@]3(C)[C@H](CC[C@@H]4[C@@]5(C)CC[C@H](OC(C)=O)C(C)(C)[C@@H]5CC[C@]43C)[C@@H]12	–	–	–	–	–	–	–	–	inactive	–	–	–	–	–	–	11.4	10.4	–	11.9	10.3	IC50 [24]: 11.6 µM; IC50 [25]: 10.5 µM; IC50 [26]: 11.6 µM; IC50 [27]: 11.9 µM; IC50 [28]: 6.9 µM; IC50 [29]: 11.2 µM; IC50 [30]: 8.4 µM; IC50 [31]: 11.3 µM; IC50 [32]: 11.5 µM; IC50 [33]: 9.9 µM
C=C(C)[C@@H]1CC[C@]2([C@H](O)C#Cc3ccccc3)CC[C@]3(C)[C@H](CC[C@@H]4[C@@]5(C)CC[C@H](OC(C)=O)C(C)(C)[C@@H]5CC[C@]43C)[C@@H]12	inactive	inactive	inactive	inactive	inactive	inactive	inactive	inactive	inactive	inactive	inactive	inactive	inactive	inactive	inactive	–	–	–	–	–	–
C=C(C)[C@@H]1CC[C@]2([C@@H]3OC(=O)C=C3N(C)C)CC[C@]3(C)[C@H](CC[C@@H]4[C@@]5(C)CC[C@H](OC(C)=O)C(C)(C)[C@@H]5CC[C@]43C)[C@@H]12	–	–	–	–	–	–	–	–	–	–	–	–	–	–	–	5.3	2.6	Active	4.8	4.9	IC50 [24]: 5.7 µM; IC50 [25]: 3.3 µM; Activity [20]: Active; IC50 [26]: 1.7 µM; Activity [21]: Active; IC50 [27]: 6.1 µM; IC50 [28]: 2.2 µM; IC50 [29]: 3.8 µM; Activity [22]: Active; IC50 [34]: 3.6 µM; IC50 [30]: 3.1 µM; IC50 [31]: 3.2 µM; IC50 [32]: 2.9 µM; IC50 [33]: 6.9 µM
